The inhibition is how much of the control response was suppressed. By pIC50 is commonly meant the IC50 on a negative log10 scale, so that one unit is a factor of ten.

Here are results for 11 compounds from ChEMBL document CHEMBL1142891, “Lead discovery and optimization of T-type calcium channel blockers” (Bioorg Med Chem, 2007).

pIC50: −log10 of the molar value. A value given as a limit tells only on which side of the number the result lay.

Holding throughout (type): cell-based
The target in assay [1] is Voltage-dependent T-type calcium channel subunit alpha-1H (Homo sapiens) (UniProt O95180). The assay can be described thus: Inhibition of T type calcium channel subunit alpha-1H expressed in Xenopus oocytes at 100 uM by FDSS assay. To be noted: Oocyte.
Assay [2] deals with T1, Voltage-dependent T-type calcium channel subunit alpha-1G (Homo sapiens, UniProt O43497). The experiment in a line: Inhibition of T type calcium channel subunit alpha1G expressed in HEK293 cells assessed as effect on KCl-induced increase in intracellular calcium level at 10 uM by FDSS assay. The method in brief:
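HEK293 cells stably co-expressing α1G and Kir2.1 were plated at 40,000 cells/well and used the next day. Loaded 60 min at room temperature with 5 µM fluo3/AM plus 0.001% Pluronic F-127 in HEPES buffer (1.8 mM CaCl2, pH 7.4). Depolarized with 70 mM KCl in buffer containing 10 mM CaCl2; the rise in intracellular Ca2+ was read by fluorescence.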

In assay [3] the target is T1, Voltage-dependent T-type calcium channel subunit alpha-1G. The experiment in a line: Inhibition of T type calcium channel subunit alpha-1G expressed in HEK293 cells assessed as effect on T-type calcium currents at 10 uM by patch clamp method.
Assay [4] shares this target. The assay can be described thus: Inhibition of T type calcium channel subunit alpha-1G expressed in HEK293 cells assessed as effect on T-type calcium currents by patch clamp method. The method in brief:
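Whole-cell patch clamp on HEK293 cells expressing α1G. Electrodes of 3-4 MΩ held internal solution (mM): 130 KCl, 11 EGTA, 5 Mg-ATP, 10 HEPES, pH 7.4. External solution (mM): 140 NaCl, 2 CaCl2, 10 HEPES, 10 glucose, pH 7.4. Currents evoked every 15 s by a 50 ms step from -100 to -30 mV. Read-out was peak current; IC50 from dose-response fits.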
In general terms: The patch-clamp technique gives a direct electrical read-out from membranes.

Chain of Voltage-dependent T-type calcium channel subunit alpha-1H (Homo sapiens) (O95180 whole entry): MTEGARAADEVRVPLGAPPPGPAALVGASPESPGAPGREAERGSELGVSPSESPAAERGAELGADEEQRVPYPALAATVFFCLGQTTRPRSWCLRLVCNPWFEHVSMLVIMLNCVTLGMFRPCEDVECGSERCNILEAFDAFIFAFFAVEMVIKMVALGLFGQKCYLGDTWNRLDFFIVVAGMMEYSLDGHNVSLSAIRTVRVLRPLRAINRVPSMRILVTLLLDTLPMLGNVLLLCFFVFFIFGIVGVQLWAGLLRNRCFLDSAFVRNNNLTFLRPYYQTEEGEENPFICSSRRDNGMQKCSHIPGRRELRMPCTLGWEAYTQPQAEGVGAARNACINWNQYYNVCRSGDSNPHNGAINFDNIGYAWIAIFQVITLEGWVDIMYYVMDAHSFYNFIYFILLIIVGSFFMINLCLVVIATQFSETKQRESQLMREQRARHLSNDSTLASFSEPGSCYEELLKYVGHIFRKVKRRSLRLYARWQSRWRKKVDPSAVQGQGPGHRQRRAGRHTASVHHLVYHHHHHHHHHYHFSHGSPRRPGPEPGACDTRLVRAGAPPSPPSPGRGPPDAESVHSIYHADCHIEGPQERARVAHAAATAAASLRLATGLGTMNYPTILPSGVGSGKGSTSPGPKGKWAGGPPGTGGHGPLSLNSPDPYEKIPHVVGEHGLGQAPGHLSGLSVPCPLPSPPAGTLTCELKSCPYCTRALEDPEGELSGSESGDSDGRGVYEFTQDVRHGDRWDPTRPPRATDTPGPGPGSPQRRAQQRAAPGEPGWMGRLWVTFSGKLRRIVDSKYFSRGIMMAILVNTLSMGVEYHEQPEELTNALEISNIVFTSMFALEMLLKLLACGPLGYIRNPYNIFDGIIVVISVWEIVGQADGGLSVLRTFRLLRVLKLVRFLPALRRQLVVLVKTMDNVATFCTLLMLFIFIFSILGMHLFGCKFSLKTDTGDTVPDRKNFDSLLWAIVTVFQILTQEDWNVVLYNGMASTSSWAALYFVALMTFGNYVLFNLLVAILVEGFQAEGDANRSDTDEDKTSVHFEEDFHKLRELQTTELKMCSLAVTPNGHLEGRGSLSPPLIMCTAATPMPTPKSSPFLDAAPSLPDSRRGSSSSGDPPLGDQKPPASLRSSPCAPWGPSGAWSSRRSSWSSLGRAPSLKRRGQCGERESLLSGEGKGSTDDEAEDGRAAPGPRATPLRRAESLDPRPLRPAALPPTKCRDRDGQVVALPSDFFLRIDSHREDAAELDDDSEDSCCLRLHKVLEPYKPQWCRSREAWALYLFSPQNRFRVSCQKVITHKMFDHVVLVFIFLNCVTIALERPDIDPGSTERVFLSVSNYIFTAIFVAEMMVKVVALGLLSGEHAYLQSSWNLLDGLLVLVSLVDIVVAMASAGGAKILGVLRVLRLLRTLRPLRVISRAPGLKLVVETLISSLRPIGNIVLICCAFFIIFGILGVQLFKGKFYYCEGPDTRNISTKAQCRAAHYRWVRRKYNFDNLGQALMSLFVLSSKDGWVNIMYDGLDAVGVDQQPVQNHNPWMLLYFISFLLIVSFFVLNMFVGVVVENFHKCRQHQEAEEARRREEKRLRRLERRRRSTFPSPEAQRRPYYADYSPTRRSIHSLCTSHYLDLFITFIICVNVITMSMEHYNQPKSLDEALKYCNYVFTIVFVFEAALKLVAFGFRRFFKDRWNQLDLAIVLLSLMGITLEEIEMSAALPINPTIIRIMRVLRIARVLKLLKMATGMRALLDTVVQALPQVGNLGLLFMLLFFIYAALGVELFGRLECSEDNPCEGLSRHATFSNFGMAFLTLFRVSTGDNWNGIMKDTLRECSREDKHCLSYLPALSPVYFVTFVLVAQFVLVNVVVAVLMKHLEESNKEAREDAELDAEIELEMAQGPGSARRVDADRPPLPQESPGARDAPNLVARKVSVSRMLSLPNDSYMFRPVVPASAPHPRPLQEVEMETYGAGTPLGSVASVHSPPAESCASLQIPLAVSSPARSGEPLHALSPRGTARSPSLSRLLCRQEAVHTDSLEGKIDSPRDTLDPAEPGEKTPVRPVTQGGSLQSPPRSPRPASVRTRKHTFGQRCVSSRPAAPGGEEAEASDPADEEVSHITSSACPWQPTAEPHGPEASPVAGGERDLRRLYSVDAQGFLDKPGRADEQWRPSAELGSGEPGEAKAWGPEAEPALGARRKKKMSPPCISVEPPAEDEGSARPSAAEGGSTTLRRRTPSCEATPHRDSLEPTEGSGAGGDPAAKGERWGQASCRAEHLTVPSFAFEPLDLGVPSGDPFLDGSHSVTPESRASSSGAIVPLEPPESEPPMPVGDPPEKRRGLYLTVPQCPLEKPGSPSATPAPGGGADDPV
T1 sequence (O43497 whole entry): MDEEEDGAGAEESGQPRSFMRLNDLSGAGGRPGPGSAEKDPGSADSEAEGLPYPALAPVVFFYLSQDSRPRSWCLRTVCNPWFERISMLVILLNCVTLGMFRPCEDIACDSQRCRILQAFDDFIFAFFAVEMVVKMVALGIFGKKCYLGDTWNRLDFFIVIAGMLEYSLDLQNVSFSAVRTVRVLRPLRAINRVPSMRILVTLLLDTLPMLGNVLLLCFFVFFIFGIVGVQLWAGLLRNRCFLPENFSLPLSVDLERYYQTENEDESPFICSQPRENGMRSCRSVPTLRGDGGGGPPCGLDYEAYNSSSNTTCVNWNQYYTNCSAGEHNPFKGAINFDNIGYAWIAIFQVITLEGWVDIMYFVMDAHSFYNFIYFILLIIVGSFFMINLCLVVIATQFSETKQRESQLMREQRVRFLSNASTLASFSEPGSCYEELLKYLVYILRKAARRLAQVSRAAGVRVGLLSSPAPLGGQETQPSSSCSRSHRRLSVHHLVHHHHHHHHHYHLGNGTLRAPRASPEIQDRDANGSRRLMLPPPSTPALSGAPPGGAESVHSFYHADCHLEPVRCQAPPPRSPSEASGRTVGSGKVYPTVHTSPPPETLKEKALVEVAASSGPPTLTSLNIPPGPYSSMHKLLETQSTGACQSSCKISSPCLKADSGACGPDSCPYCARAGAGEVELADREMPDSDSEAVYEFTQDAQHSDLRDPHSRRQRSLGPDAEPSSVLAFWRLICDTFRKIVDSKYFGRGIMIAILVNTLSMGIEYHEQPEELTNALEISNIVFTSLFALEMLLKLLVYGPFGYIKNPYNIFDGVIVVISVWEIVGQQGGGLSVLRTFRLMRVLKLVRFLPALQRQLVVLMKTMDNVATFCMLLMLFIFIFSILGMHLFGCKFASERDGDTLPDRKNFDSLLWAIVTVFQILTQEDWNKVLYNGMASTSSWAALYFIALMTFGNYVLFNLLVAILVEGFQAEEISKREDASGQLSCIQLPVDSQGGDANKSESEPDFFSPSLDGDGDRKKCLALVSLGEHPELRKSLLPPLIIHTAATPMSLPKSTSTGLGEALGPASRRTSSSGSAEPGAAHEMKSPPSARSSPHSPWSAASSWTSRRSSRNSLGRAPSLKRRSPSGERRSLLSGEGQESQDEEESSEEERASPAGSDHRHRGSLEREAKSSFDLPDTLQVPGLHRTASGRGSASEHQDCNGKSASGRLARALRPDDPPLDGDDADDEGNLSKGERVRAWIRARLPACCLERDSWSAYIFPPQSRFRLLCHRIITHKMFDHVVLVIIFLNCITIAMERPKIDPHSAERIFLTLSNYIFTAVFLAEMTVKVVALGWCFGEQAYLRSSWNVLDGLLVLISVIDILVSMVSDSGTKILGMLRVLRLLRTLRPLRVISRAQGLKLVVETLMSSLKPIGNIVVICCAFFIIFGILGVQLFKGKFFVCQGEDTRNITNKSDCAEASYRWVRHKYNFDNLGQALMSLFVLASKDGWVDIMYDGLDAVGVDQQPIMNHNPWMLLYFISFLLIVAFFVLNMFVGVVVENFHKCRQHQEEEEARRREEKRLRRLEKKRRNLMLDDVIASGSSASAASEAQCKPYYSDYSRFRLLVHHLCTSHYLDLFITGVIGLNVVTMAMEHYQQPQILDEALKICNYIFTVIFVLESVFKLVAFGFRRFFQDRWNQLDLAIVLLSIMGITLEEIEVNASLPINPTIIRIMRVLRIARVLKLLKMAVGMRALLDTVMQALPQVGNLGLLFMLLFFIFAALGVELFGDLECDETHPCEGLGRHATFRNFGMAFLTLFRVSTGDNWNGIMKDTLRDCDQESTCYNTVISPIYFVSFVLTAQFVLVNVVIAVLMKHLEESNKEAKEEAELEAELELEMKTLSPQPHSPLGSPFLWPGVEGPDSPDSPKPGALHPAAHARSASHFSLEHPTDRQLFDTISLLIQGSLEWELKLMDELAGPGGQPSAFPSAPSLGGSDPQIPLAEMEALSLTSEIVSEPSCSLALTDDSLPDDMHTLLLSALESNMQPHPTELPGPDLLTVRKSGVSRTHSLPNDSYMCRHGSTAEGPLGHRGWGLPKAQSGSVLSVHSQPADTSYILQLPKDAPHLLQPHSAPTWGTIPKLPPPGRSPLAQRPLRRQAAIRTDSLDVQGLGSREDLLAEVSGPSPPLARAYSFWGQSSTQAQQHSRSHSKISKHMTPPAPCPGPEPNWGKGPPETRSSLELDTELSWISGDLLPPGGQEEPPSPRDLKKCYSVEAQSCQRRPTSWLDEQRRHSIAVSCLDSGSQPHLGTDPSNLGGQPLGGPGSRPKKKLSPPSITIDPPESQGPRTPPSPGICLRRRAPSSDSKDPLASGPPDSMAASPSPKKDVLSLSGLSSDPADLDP

In the case of `CCN1CCN(CCCCC(=O)N2CCN(CC(=O)Nc3cccc(C(F)(F)F)c3)CC2)CC1`, in assay [1], the inhibition is 23.6%. For `O=C(CN1CCN(C(=O)CCCCN2CCN(c3ccccc3)CC2)CC1)Nc1cccc(Cl)c1`, the inhibition in assay [1] came to 75.3%. On the same count and under the same terms, the result for `CN1CCN(CCCCC(=O)N2CCN(CC(=O)Nc3cccc(C(F)(F)F)c3)CC2)CC1` reads < 1%. The same measure, in the same setting: the result for `CCN1CCN(CCCCC(=O)N2CCN(CC(=O)Nc3cccc(Cl)c3)CC2)CC1` reads 71.6%. Take `O=C(CCCCN1CCN(Cc2ccc(Cl)c(Cl)c2)CC1)N1CCN(c2ccccc2)CC1`: the inhibition in assay [2] was found to be 56.2%; in assay [3], 73.8%. Besides, in assay [4], the pIC50 is 5.54. `CN1CCN(CCCCC(=O)N2CCN(CC(=O)Nc3cccc(Cl)c3)CC2)CC1`: in assay [1], the inhibition was < 1%. Still for that read-out and setting: the result for `O=C(CN1CCN(C(=O)CCCCN2CCN(c3ccccc3)CC2)CC1)Nc1cccc(C(F)(F)F)c1` reads 53%. For `O=C(CCCN1CCN(c2ccccc2)CC1)Nc1ccc(Cl)cc1Cl`, the inhibition in assay [2] was 38.5%; in assay [3], 76.2%. Moreover, in assay [4], the pIC50 was 5.38. The corresponding values for `O=C(CCCN1CCN(Cc2ccccc2)CC1)Nc1ccc(Cl)cc1` are 30.8%, 78% and 5.45.

Turning to `O=C(CCCN1CCN(c2ccc(Cl)cc2)CC1)Nc1ccc(Cl)cc1`, the inhibition in assay [2] turned out to be 48.3%; in assay [3], 94.6%. Besides, the negative logarithm of the IC50 (pIC50) in assay [4] was 5.58.

Take `O=C(CCCN1CCN(Cc2cccc(Cl)c2)CC1)Nc1ccc(Cl)cc1Cl`: the inhibition in assay [2] was 50.8%; in assay [3], 87.3%. Besides, the pIC50 in assay [4] is 5.83.
